Experiment: Toxicity liver stage against HepG2, at 10uM
Assay type: cell-based
Design: test concentration 10 uM, cell line HepG2-A16-CD81EGFP
Settings: human, HepG2-A16-CD81EGFP cells; read-out: INHIBITION
How it was run: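 Uninfected HepG2-A16-CD81EGFP cells, 3 × 10^3 per well, 1536-well, plated on prespotted compound at 10 μM final, parasite-free screening media added to match infected plates; puromycin 10 μM positive, DMSO 0.5% negative; run in parallel with 48 h PbLuc assay at 37 °C, 5% CO2; viability by CellTiter-Glo luminescence, normalized to controls.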

Compound | cytotoxicity at 10 µM
Cn1cc(CNc2cnn(CC3CCCO3)c2)c(-c2ccncc2)n1 (stereo unspecified) | 4.4%
Cc1noc(C)c1-c1cccc(C2CN(CC(=O)N(C)C)CCO2)n1 (stereo unspecified) | 0.025%
CC(NC(=O)N1CCS(=O)(=O)CC1)c1c(F)cccc1Cl (stereo unspecified) | 3.54%
COCCn1cnnc1C1CCCN(C(C)C)C1 (stereo unspecified) | -27.6%
NC(=O)C1CCN(CC(=O)NCCc2c(F)cccc2F)CC1 | -7.14%
Cc1nn(C)cc1S(=O)(=O)N[C@@H]1CCC[C@@H](N2CCCC2)[C@@H]1O | -3.02%
N#CCCN(C(=O)CCc1cccnc1)c1ccc2c(c1)OCCO2 | -5.34%
COc1cc(OC)cc(-c2noc(C(N)CCSC)n2)c1 (stereo unspecified) | -3.18%
COC(=O)CCCNC(=O)COc1ccccc1C(F)(F)F | -0.969%
CCN1CCN(C(=O)c2cccc(CN3CCOCC3)c2)CC1 | 7.12%
CCn1cc(NC(=O)C2CCC(=O)N2Cc2ccco2)cn1 (stereo unspecified) | -0.607%
Cc1ccc(CNC(=O)NC2CCCN(c3ncccn3)C2)n1C (stereo unspecified) | 5.23%
O=C(c1ccc(S(=O)(=O)N2CCNCC2)cc1)N1CCCC(O)C1 (stereo unspecified) | 8.48%
O=C1CC2(CCN(c3nncs3)C2)CN1c1ccccc1 (stereo unspecified) | -8.25%
CNC(=O)NCCc1csc2ccccc12 | 2.22%
O=C(c1nc(=O)[nH][nH]1)N1CCCCCC1 | 14.1%
Cc1cc(-c2cc(F)ccc2C(=O)O)nc(C2CCCN(C)C2)n1 (stereo unspecified) | -11.4%
Cc1cc(O)cc(=O)n1CCCC(=O)Nc1n[nH]c2cccc(F)c12 | -8.85%
COCC(=O)N1CCN(C(C)C(=O)NC(C)C)CC1 (stereo unspecified) | 1.06%

Compound | cytotoxicity at 10 µM
COc1coc(C(=O)Nc2nc(-c3ccccn3)cs2)cc1=O | 7.31%
CNC(=O)CN(C)C(=O)c1cc2ccccc2cc1OC | 17.1%
CN(C)C(=O)CO[C@@H]1CC[C@H]2[C@H]1OCCN2c1ncc(F)cn1 | 5.44%
CN(C)C(=O)N1CCCC2(CCN(Cc3ccc(Cl)c(F)c3)C2)C1 (stereo unspecified) | 7.07%
Cc1csc(N2CCN(C(=O)c3cc(C4CC4)[nH]n3)CC2)n1 | 3.34%
CCc1ccc(CN2CCC3(CC2)NC(=O)CC3c2ccncc2)o1 (stereo unspecified) | 1.83%
Cc1nc(N(C)CCCc2nccn2C)c2c(C)nn(C)c2n1 | 5.84%
Clc1cccc(C2CCN(c3ncnc4c3CCNC4)C2)c1 (stereo unspecified) | 50%
Cc1cccc2cc(CN3CCC(N4CCCC4)CC3)c(=O)[nH]c12 | -3.45%
COC(=O)c1ccc(OC)c(Cn2cc(N)cn2)c1 | -7.8%
CCNC(=O)NC(=O)CN1CCOC(c2ccc(Br)cc2)C1 (stereo unspecified) | 2.08%
COc1c(CNC2CCN(c3ncccn3)CC2)c(C(C)C)nn1C | -4.81%
COc1ccc(OC)c(C(C)NC(=O)Nc2nnc(C)s2)c1 (stereo unspecified) | 14.7%
CSCCCN1C(=O)CC[C@H]2CN(Cc3ncc[nH]3)CC[C@H]21 | 7.4%
COC(=O)CNC(=O)CC1COc2ccc(C(=O)N(C)C)cc2N1C (stereo unspecified) | -8.8%
CC(C)c1noc(CCC(=O)N2CCSCC2)n1 | -2.99%
O=C(CN1CCOCC1)N1CCC(c2cc(N3CCCC3)ncn2)CC1 | 3.6%
Cc1noc(CN(CCc2ccco2)Cc2cccc(C#N)c2)n1 | 3.04%
CSc1ccsc1C(=O)N1CCN(CC(C)(C)O)CC1 | -3.22%

Compound | cytotoxicity at 10 µM
O=C(c1ccco1)N1CCCC(c2cc(C(F)(F)F)[nH]n2)C1 (stereo unspecified) | -16.1%
CC(C)(C)OC(=O)N1CCC(C(=O)NC2CCS(=O)(=O)C2)CC1 (stereo unspecified) | -6.81%
CC(=O)N1CCC(NC(=O)Cc2csc(C(C)(C)C)n2)CC1 | -8.41%
c1cncc(O[C@H]2COCCN(Cc3c[nH]c4ccccc34)C2)c1 | 0.208%
Cc1cc(C2CCCN(C(=O)CCc3cscn3)C2)n[nH]1 (stereo unspecified) | -0.939%
CC(C)N1C[C@@H]2CN(C(=O)NCc3ccccc3)CCC[C@]2(C(=O)O)C1 | 9.37%
COc1ccc(F)c(CN2CCCC(O)(CNC3CCCCC3)C2=O)c1 (stereo unspecified) | 8.28%
COCC(=O)N1CCC2(COCc3c(C)nc(N(C)C)nc32)C1 (stereo unspecified) | 9.09%
CCOC(=O)CC(c1ccc(OC)c(OC)c1)c1c(O)n[nH]c1C (stereo unspecified) | 1.64%
CC(C)c1nnc(CN(C)C(c2ccccc2)c2ccc(F)cc2)o1 (stereo unspecified) | 15.5%
Cc1cccc(CN2C[C@@H]3CN(C(=O)NC(C)C)C[C@@H]3C2=O)c1 | -12.9%
Cc1cc(CNC(=O)COc2ccccc2F)c(C)o1 | -2.33%
Cn1cc(C(=O)Nc2ccc3c(c2)N(C(=O)c2ccco2)CC3)nn1 | 0.529%
c1coc(-c2nc(CNC3CCC4(CCNCC4)CC3)no2)c1 | -15.8%
CC1(C)CC(N(Cc2ccncc2)Cc2cccnc2)CC(C)(C)N1 | -14.6%
COc1ccc(-c2cnc(CN3CCCC3Cn3cccn3)o2)cc1 (stereo unspecified) | -5.71%
CN(Cc1cccc(C(=O)Nc2ccnn2C)c1)CC1(C)COC1 | -5.84%
CC1CN(Cc2cccc(CNC3CCCC3)c2)CCO1 (stereo unspecified) | 3.06%

Reference: ChEMBL document CHEMBL4513216, “Probing the Open Global Health Chemical Diversity Library for Multistage-Active Starting Points for Next-Generation Antimalarials” (ACS Infect Dis, 2020)
